Laboratory results from PubChem BioAssay.
Active and inactive are the calls of the source.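 Rule for the calls, unless noted: active = viability at or below 10% of carrier control in both of two separate runs; inconclusive = viability at or below 10% in only one of the two runs; inactive = the rest.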

Columns and labels:
[1] = Her2 expression decrease, cell viability multiplex – SKBR3 breast tumor cells, AlphaScreen, ATP viability, primary screen (AID 461;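 active = Her2 level under about 52% in both replicate screens, with viability over 70% of control, limit read from the data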;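 for Her2 level: lower value means less Her2 protein in the cells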;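 for viability: percent of carrier control wells set as 100% viability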); settings: SKBR3 Her2 protein level, 18-24 h, measured here: SKBR3 viability, ATP luminescence, at 10 µM
[2] = biological target: Receptor tyrosine-protein kinase erbB-2 (Homo sapiens) (UniProt P04626); assay: as above; settings: 18-24 h, at 10 µM, stronger effect = lower value
[3] = reduced viability of SK-BR-3 breast cancer cells – cell-based, 24 h, human, pilot screen (AID 572); settings: SK-BR-3 viability, CellTiter-Glo luminescence, at 10 µM, stronger effect = lower value;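 note: compound exposure lasted between 18 and 24 h rather than exactly 24 h; 100% = carrier-treated control wells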
[4] = HUVEC growth inhibition – cell-based, human, primary screen (AID 575;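 active = viability at or below 30% in both replicate assays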;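 note: 100% = median of untreated cell wells with 0.1% DMSO on each plate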); settings: HUVEC proliferation, CellTiter-Glo luminescence, 72 h; at 10 µM; stronger effect = lower value
In short: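 Test system: primary human umbilical vein endothelial cells; medium: endothelial basal medium with 2% FBS plus growth supplements; dosing: 10 µM compound only; times: 72 h treatment at 37 °C; signal: CTG luminescence; read-out: % viability relative to median vehicle-well signal on each plate; control set: vehicle and MePR control wells; plate: 384-well, collagen-coated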

[5] = H69AR cell proliferation blockers – human, duplicate replicates, primary screen (AID 580;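 active = viability at or under a set limit in both replicates, limit being median viability minus 3 SD, cut at about 48% in these data, passing the limit was not always enough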;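 note: 100% = mean luminescence of untreated wells and 0% = no signal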); settings: H69AR lung tumor cells viability, ATP luminescence, 72 h; at 10 µM; stronger effect = lower value
[6] = MRP1 drug-resistance reversers in H69AR cells – cell-based, doxorubicin co-treatment, pilot screen (AID 601;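 active = viability loss from added drug above about 55%, and viability with drug at most 40%, in both replicates, limit read from the data, passing the limit was not always enough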); settings: CellTiter-Glo, 72 h, at 10 µM; for differential viability (reversal): stronger effect = higher value
[7] = yeast transport mutant growth inhibition pilot in 384-well plates, post-Golgi transport modulator project (AID 636; in the data active = inhibition above about 31%); settings: absorbance 615 nm, about 18 h, stronger effect = higher value
[8] = growth suppression of yeast trafficking mutant, preliminary HTS, modulators of trafficking downstream of Golgi apparatus project, 1536-format plate, OD 615 nm (AID 637; in the data active = inhibition above about 30%); settings: yeast transport mutant growth, absorbance 615 nm, 18 h; stronger effect = higher value
[9] = H69AR cells + 2 uM doxorubicin, measured here: viability with 2 uM doxorubicin, stronger effect = lower value
[10] = H69AR cells, compound alone cytotoxicity

Chain of Receptor tyrosine-protein kinase erbB-2 (Homo sapiens) (P04626 whole entry, looked up): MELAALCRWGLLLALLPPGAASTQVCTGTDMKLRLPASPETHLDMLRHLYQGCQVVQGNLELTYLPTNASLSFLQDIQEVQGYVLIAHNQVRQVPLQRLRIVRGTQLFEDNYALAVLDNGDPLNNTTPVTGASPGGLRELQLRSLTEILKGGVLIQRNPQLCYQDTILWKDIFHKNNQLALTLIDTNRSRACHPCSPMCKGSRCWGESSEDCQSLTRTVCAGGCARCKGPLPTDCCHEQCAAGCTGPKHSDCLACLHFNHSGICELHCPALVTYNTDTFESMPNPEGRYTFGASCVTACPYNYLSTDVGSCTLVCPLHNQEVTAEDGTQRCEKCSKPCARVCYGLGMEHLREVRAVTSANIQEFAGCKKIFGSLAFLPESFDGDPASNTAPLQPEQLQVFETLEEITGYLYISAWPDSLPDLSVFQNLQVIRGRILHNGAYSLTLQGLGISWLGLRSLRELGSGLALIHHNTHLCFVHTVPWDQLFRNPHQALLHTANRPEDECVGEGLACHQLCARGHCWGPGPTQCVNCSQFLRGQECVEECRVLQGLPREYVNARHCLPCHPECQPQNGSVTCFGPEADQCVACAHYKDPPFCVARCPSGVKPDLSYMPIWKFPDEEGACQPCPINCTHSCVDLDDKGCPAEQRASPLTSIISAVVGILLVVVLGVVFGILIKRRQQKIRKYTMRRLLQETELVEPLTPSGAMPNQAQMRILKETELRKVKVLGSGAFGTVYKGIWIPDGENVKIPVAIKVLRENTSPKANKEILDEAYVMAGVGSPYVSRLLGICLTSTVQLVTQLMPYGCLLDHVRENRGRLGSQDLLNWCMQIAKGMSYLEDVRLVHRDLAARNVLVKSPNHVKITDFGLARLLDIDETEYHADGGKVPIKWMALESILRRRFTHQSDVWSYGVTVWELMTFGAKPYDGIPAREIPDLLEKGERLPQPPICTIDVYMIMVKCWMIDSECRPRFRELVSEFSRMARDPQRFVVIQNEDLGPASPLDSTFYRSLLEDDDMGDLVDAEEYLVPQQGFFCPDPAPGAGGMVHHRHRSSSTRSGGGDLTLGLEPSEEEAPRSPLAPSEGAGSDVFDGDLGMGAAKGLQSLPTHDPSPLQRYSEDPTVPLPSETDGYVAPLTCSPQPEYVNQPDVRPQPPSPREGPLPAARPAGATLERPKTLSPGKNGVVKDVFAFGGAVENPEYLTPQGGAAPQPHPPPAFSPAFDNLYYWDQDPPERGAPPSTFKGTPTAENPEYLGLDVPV

| SMILES | viability [1] | Her2 level [2] | viability [3] | viability [4] | viability [5] | differential viability (reversal) ([6]; H69AR cells + 2 uM doxorubicin) | viability [6, 9] | viability [6, 10] | inhibition [7] | inhibition [8] |
| --- | --- | --- | --- | --- | --- | --- | --- | --- | --- | --- |
| CCC1=C(C(=O)OC)C(c2cc(OC)ccc2OC)C(C#N)=C(N)O1 (stereo not given) | 99.5% | 87.5% (inactive) | 99.5% (inactive) | 71.9% (inactive) | 87.2% (inactive) | -0.035% (inactive) | 87.2% | 87.2% | -6.67% (inactive) | -0.98% (inactive) |
| CCOC(=O)c1[nH]c(C)c(C(=O)N(C)C)c1C | 110% | 88.5% (inactive) | 110% (inactive) | 103% (inactive) | 95.6% (inactive) | -0.97% (inactive) | 96.6% | 95.6% | -5.79% (inactive) | -7.3% (inactive) |
| COc1ccc(N2CCN(C(c3cccs3)c3nnnn3C3CCCC3)CC2)cc1 (stereo not given) | 90.5% | 95% (inactive) | 90.5% (inactive) | 69.3% (inactive) | 70% (inactive) | -17.6% (inactive) | 87.5% | 70% | -3.25% (inactive) | -5.87% (inactive) |
| COc1ccc(C(=O)N2CCN(c3nc4cc(C)ccc4cc3C#N)CC2)c(OC)c1 | 112% | 98% (inactive) | 112% (inactive) | 88.1% (inactive) | 85.4% (inactive) | -9.04% (inactive) | 94.5% | 85.4% | -2.73% (inactive) | -1.75% (inactive) |
| COC(=O)c1cn(C(=O)OC)c2ccccc12 | 96.5% | 102% (inactive) | 96.5% (inactive) | 85.1% (inactive) | 87.7% (inactive) | -0.61% (inactive) | 88.3% | 87.7% | -4.87% (inactive) | 4.1% (inactive) |
| COc1ccc(-c2ccc(-c3nnc(-c4ccncc4)o3)cc2)cc1 | 130% | 103% (inactive) | 130% (inactive) | 119% (inactive) | 96.3% (inactive) | 6.73% (inactive) | 89.5% | 96.3% | -5.87% (inactive) | 0% (inactive) |
| COc1ccccc1Nc1nc2ccccc2[nH]1 | 92% | 93.5% (inactive) | 92% (inactive) | 86.3% (inactive) | 72.8% (inactive) | -10.6% (inactive) | 83.4% | 72.8% | -9.07% (inactive) | -7.94% (inactive) |
| Cc1ccc(N2CCN(C(=O)c3ccccc3Br)CC2)c(C)c1 | 110% | 72% (inactive) | 110% (inactive) | 93% (inactive) | 89.2% (inactive) | 10.5% (inactive) | 78.6% | 89.2% | -5.6% (inactive) | 0.16% (inactive) |
| CCCN(C(=O)CSc1nnc(-c2ccoc2C)n1N)C1CCS(=O)(=O)C1 (stereo not given) | 86.5% | 88.5% (inactive) | 86.5% (inactive) | 79.7% (inactive) | 94.8% (inactive) | 7.94% (inactive) | 86.9% | 94.8% | -2.6% (inactive) | 2.13% (inactive) |
| O=C(CSc1nnc(Cc2cccs2)n1Cc1ccco1)Nc1cccc(Cl)c1 | 82.5% | 64% (inactive) | 82.5% (inactive) | 73.4% (inactive) | 87% (inactive) | -8.62% (inactive) | 95.6% | 87% | -3.38% (inactive) | -7.5% (inactive) |
| COc1ccccc1Oc1coc2c(CN3CCN(C)CC3)c(O)ccc2c1=O | 102% | 111% (inactive) | 102% (inactive) | 96.1% (inactive) | 99.5% (inactive) | 14.9% (inactive) | 84.7% | 99.5% | -1.82% (inactive) | 1% (inactive) |
| CC(C)(C)c1cc(C(=S)N2CCN(CCO)CC2)cc(C(C)(C)C)c1O | 123% | 86% (inactive) | 123% (inactive) | 94.7% (inactive) | 96.2% (inactive) | 17.4% (inactive) | 78.8% | 96.2% | -6.13% (inactive) | 2.42% (inactive) |
| CCOC(=O)C1CCCN(C(=O)c2cc3c(C)nc4ccccc4c3o2)C1 (stereo not given) | 86% | 99% (inactive) | 86% (inactive) | 71.7% (inactive) | 74.7% (inactive) | 38.5% (inactive) | 36.2% | 74.7% | -1.87% (inactive) | 16.7% (inactive) |
| CC(=O)c1cccc(NC(=O)N2C3CCC2CC(O)(c2cccnc2)C3)c1 (stereo not given) | 102% | 98.5% (inactive) | 102% (inactive) | 100% (inactive) | 106% (inactive) | 9.59% (inactive) | 96.7% | 106% | 0.41% (inactive) | -5.83% (inactive) |
| COc1ccccc1-n1cnc(N)c1C(C)=O | 110% | 103% (inactive) | 110% (inactive) | 105% (inactive) | 103% (inactive) | -0.75% (inactive) | 104% | 103% | -4.21% (inactive) | 7.7% (inactive) |
| CCOC(=O)c1c(-c2ccc(C)o2)csc1NC(=O)COC(=O)c1cccs1 | 93% | 87.5% (inactive) | 93% (inactive) | 69.3% (inactive) | 84.4% (inactive) | 5.23% (inactive) | 79.2% | 84.4% | 1.3% (inactive) | -3.77% (inactive) |

| SMILES | viability [1] | Her2 level [2] | viability [3] | viability [4] | viability [5] | differential viability (reversal) ([6]; H69AR cells + 2 uM doxorubicin) | viability [6, 9] | viability [6, 10] | inhibition [7] | inhibition [8] |
| --- | --- | --- | --- | --- | --- | --- | --- | --- | --- | --- |
| CCOC(=O)N1CCC(N2CC34C=CC(O3)C(C(=O)O)C4C2=O)CC1 (stereo not given) | 102% | 99.5% (inactive) | 102% (inactive) | 92.4% (inactive) | 100% (inactive) | 18.3% (inactive) | 81.8% | 100% | -3.73% (inactive) | -4.26% (inactive) |
| N#CC1=C(N)SC(N)=C(C#N)C1CCc1ccccc1 | 79.5% | 77.5% (inactive) | 79.5% (inactive) | 44.8% (inactive) | 23.3% (active) | -8.65% (inactive) | 31.9% | 23.3% | -2.11% (inactive) | -0.36% (inactive) |
| CCOC(=O)c1sc2nc(C)cc(C)c2c1N | 105% | 95% (inactive) | 105% (inactive) | 110% (inactive) | 98.4% (inactive) | 15.6% (inactive) | 82.8% | 98.4% | -5.07% (inactive) | 4.52% (inactive) |
| c1ccc(CC2CCN(c3nc4ccccc4n4nnnc34)CC2)cc1 | 84% | 86% (inactive) | 84% (inactive) | 88.6% (inactive) | 81.5% (inactive) | 8.36% (inactive) | 73.2% | 81.5% | 0% (inactive) | 1.5% (inactive) |
| CCOc1cccc(C(=O)Nc2cccc(-c3nc4ncccc4o3)c2C)c1 | 99% | 75.5% (inactive) | 99% (inactive) | 81.5% (inactive) | 75.6% (inactive) | -12.9% (inactive) | 88.5% | 75.6% | -0.39% (inactive) | -0.97% (inactive) |
| O=C(CCC(=O)c1cccs1)NCc1ccccc1 | 102% | 114% (inactive) | 102% (inactive) | 98.2% (inactive) | 97.8% (inactive) | -0.02% (inactive) | 97.8% | 97.8% | -3.64% (inactive) | -2.22% (inactive) |
| O=C(Nc1cccc(C(F)(F)F)c1)c1cccnc1N1CCCC1 | 99% | 102% (inactive) | 99% (inactive) | 102% (inactive) | 95% (inactive) | -6.8% (inactive) | 102% | 95% | -2% (inactive) | -1.29% (inactive) |
| C/C(=N\O)C(=O)NCCCNCCCN(C)C | 104% | 94.5% (inactive) | 104% (inactive) | 117% (inactive) | 98.2% (inactive) | -3.41% (inactive) | 102% | 98.2% | -6.16% (inactive) | 0.48% (inactive) |
| O=C1C2CCCN2C(c2ccc(Cl)cc2)N1c1nccs1 (stereo not given) | 99% | 77% (inactive) | 99% (inactive) | 86.5% (inactive) | 97.4% (inactive) | 7.26% (inactive) | 90.2% | 97.4% | -2.24% (inactive) | -1.94% (inactive) |
| CCOc1ccc(C(=O)N(Cc2ccc(N(C)C)cc2)C2CCS(=O)(=O)C2)cc1 (stereo not given) | 114% | 121% (inactive) | 114% (inactive) | 101% (inactive) | 88.1% (inactive) | -16.6% (inactive) | 105% | 88.1% | -1.18% (inactive) | 2.79% (inactive) |
| Cc1ccc(-n2c(=O)c3sccc3n(CC(=O)NCc3ccco3)c2=O)cc1 | 107% | 102% (inactive) | 107% (inactive) | 96.5% (inactive) | 99% (inactive) | 7.63% (inactive) | 91.4% | 99% | -5.53% (inactive) | -2.91% (inactive) |
| CN(C)S(=O)(=O)c1ccc(C(=O)N2CCC(c3nc4ccccc4o3)CC2)cc1 | 82% | 83% (inactive) | 82% (inactive) | 95.1% (inactive) | 83% (inactive) | 8.86% (inactive) | 74.1% | 83% | -4.67% (inactive) | -6.07% (inactive) |
| O=C(Cn1nnc(-c2cc(Cl)ccc2-n2cnnn2)n1)N1CCCc2ccccc21 | 116% | 99.5% (inactive) | 116% (inactive) | 95.7% (inactive) | 96.4% (inactive) | 9.45% (inactive) | 87% | 96.4% | -2.47% (inactive) | 10.8% (inactive) |
| O=C(CCCC(=O)OCC(=O)NC1CCCC1)Nc1ccccn1 | 95.5% | 88% (inactive) | 95.5% (inactive) | 98.1% (inactive) | 96.9% (inactive) | -6.12% (inactive) | 103% | 96.9% | -6.8% (inactive) | 3.28% (inactive) |
| COC(=O)c1ccc(NC(=O)C2CC(=O)N(c3cc(C)ccc3C)C2)cc1 (stereo not given) | 97% | 99.5% (inactive) | 97% (inactive) | 96.3% (inactive) | 89.8% (inactive) | 3.6% (inactive) | 86.2% | 89.8% | -1.76% (inactive) | 13.7% (inactive) |
| O=C(NC1CCCCCC1)C1c2ccccc2C(=O)N1Cc1cccnc1 (stereo not given) | 108% | 99.5% (inactive) | 108% (inactive) | 74.3% (inactive) | 90.1% (inactive) | -12.5% (inactive) | 103% | 90.1% | 0.13% (inactive) | -7.3% (inactive) |
